Assay results from ChEMBL document CHEMBL4177770, “Discovery of MK-6169, a Potent Pan-Genotype Hepatitis C Virus NS5A Inhibitor with Optimized Activity against Common Resistance-Associated Substitutions” (J Med Chem, 2018).
Positions count from the first letter of the chain named.

How the values were obtained:
[1] = molecular target: Genome polyprotein (Hepatitis C virus genotype 1b (isolate Con1) (HCV)) (UniProt Q9WMX2); test: Inhibition of NS5A in HCV genotype 1b Con1 infected in HB1 replicon cells assessed as decrease in viral replication by TaqMan-based assay; format: cell-based
[2] = molecular target: Genome polyprotein (Hepatitis C virus genotype 3a (isolate NZL1) (HCV)) (UniProt Q81258); test: Inhibition of NS5A in HCV genotype 3a NZL1 infected in HB1 replicon cells assessed as decrease in viral replication by TaqMan-based assay; format: cell-based
Genome polyprotein (Hepatitis C virus genotype 3a (isolate NZL1) (HCV)), sequence (Q81258 whole entry): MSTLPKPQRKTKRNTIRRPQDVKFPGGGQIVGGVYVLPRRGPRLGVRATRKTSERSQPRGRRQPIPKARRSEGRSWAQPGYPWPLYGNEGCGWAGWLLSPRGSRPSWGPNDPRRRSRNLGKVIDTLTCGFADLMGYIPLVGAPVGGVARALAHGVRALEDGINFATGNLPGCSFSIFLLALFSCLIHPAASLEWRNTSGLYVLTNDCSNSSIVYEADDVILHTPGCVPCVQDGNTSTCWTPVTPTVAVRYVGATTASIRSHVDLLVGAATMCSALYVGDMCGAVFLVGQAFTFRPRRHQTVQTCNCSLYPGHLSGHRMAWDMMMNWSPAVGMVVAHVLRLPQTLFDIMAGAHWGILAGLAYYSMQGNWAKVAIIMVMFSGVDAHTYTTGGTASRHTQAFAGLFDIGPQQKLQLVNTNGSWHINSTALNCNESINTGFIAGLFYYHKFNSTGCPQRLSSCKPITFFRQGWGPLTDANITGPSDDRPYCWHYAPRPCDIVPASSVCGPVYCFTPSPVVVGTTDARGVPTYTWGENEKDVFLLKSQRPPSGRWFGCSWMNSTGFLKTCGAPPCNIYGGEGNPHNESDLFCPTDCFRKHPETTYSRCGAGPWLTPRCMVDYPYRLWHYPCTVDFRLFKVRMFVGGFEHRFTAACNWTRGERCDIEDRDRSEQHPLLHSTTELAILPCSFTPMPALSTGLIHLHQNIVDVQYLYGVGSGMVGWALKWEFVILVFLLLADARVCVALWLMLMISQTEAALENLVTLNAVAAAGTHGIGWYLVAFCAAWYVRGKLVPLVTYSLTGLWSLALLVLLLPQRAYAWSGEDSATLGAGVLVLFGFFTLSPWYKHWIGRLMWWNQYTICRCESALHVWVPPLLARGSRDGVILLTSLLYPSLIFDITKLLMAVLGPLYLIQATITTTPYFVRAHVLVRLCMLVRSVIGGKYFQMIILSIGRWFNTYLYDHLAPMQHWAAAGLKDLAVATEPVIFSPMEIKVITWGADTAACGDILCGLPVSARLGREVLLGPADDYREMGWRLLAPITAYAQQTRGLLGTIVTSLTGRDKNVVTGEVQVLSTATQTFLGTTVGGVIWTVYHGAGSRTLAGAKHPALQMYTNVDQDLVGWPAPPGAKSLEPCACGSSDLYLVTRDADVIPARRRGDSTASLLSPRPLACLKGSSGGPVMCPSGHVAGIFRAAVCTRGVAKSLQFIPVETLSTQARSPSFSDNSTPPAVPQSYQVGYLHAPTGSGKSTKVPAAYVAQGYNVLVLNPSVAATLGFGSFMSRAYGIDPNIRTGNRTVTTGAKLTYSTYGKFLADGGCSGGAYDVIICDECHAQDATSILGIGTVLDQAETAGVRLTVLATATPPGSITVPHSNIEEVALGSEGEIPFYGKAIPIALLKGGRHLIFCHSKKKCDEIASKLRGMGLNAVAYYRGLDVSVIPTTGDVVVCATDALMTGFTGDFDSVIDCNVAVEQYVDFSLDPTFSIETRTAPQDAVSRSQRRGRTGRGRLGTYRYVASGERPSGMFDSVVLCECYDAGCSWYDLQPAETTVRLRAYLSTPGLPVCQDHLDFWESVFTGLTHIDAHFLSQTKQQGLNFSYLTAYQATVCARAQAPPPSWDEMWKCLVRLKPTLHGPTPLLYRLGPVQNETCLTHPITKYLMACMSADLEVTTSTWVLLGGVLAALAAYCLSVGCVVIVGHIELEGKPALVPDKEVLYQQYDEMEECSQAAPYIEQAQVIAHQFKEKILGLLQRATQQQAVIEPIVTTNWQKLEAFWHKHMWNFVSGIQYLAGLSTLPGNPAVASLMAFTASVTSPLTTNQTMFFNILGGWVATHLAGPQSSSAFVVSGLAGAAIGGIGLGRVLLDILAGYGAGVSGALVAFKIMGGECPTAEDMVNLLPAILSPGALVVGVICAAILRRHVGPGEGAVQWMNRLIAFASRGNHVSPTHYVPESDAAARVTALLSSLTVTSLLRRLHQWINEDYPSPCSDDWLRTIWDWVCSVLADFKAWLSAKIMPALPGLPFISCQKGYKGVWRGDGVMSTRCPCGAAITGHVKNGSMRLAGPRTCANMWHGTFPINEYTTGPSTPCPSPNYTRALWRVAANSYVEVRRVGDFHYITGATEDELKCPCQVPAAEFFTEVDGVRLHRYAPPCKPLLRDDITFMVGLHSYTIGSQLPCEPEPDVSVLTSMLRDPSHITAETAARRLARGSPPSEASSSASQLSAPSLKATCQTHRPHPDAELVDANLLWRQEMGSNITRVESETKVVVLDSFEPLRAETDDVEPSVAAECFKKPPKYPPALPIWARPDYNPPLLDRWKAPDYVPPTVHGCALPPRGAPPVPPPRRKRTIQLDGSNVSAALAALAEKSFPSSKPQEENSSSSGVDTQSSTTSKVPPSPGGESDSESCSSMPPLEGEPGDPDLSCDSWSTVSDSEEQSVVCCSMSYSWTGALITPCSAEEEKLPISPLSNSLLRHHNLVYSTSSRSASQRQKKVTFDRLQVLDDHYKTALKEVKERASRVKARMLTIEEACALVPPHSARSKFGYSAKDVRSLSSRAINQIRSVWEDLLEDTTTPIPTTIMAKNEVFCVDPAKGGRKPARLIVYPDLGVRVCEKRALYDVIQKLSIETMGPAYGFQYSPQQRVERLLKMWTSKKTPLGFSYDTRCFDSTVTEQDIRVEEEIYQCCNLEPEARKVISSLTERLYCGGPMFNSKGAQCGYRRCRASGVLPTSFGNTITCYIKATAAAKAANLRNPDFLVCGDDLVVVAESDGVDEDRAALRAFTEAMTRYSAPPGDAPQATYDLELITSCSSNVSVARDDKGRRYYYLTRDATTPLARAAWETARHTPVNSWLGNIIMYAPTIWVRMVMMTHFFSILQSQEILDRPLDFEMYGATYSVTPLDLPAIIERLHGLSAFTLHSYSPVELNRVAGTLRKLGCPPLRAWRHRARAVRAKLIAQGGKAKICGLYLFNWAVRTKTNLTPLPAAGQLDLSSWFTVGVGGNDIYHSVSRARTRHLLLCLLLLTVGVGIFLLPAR

[3] = molecular target: T1, Nonstructural protein 5A (Hepatitis C virus) (UniProt Q5L478); test: Inhibition of NS5A in HCV genotype 1a infected in HuH7 replicon cells assessed as decrease in viral replication after 3 days by RT-PCR method; format: cell-based; settings: Hepatitis C virus subtype 1a
T1 sequence (whole entry): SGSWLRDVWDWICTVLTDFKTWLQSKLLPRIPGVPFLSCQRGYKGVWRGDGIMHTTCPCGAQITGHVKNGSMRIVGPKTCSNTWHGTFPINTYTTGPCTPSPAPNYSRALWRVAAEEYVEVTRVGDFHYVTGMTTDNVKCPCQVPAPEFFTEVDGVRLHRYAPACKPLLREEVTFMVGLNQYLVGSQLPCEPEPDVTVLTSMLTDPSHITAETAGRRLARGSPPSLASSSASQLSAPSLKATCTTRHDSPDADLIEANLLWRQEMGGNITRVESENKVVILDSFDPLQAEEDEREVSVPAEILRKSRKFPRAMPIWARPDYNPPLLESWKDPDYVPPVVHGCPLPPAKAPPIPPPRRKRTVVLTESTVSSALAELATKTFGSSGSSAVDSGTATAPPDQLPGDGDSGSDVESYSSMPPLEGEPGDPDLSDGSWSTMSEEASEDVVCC

[4] = molecular target: T1, Nonstructural protein 5A (Hepatitis C virus); test: Inhibition of NS5A in HCV genotype 1b infected in HuH7 replicon cells assessed as decrease in viral replication after 3 days by RT-PCR method; format: cell-based; settings: Hepatitis C virus subtype 1b
[5] = molecular target: T1, Nonstructural protein 5A (Hepatitis C virus); test: Inhibition of NS5A L31M mutant in HCV genotype 2b infected in HuH7 replicon cells assessed as decrease in viral replication after 3 days by RT-PCR method; format: cell-based; settings: Hepatitis C virus subtype 2b
[6] = molecular target: T1, Nonstructural protein 5A (Hepatitis C virus); test: Inhibition of NS5A in HCV genotype 3a infected in HuH7 replicon cells assessed as decrease in viral replication after 3 days by RT-PCR method; format: cell-based; settings: Hepatitis C virus subtype 3a
[7] = molecular target: T1, Nonstructural protein 5A (Hepatitis C virus); test: Inhibition of NS5A in HCV genotype 4a infected in HuH7 replicon cells assessed as decrease in viral replication after 3 days by RT-PCR method; format: cell-based; settings: Hepatitis C virus subtype 4a
[8] = tested on: T2, Nonstructural protein 5A (Hepatitis C virus), Q5L478 [Y93H]; test: Inhibition of NS5A Y93H mutant in HCV genotype 1a infected in HuH7 replicon cells assessed as decrease in viral replication after 3 days by RT-PCR method; format: cell-based; settings: Hepatitis C virus subtype 1a
T2 sequence (whole entry): T1 sequence (whole entry) with Y93H

[9] = molecular target: T1, Nonstructural protein 5A (Hepatitis C virus); test: Inhibition of NS5A L31V mutant in HCV genotype 1a infected in HuH7 replicon cells assessed as decrease in viral replication after 3 days by RT-PCR method; format: cell-based; settings: Hepatitis C virus subtype 1a
[10] = Half life in Wistar Han rat at 2 mg/kg, iv by LC/MS method; format: ADME, organism-based; settings: in vivo
Outline: (§1)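 Male Wistar Han rats, two per group, dosed IV at 2 mg/kg in 60% PEG200. Plasma was obtained by centrifuging the blood, and compound concentrations were measured by LC/MS.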

[11] = Half life in Beagle dog at 1 mg/kg, iv by LC/MS method; format: ADME, organism-based, Canis lupus familiaris; settings: in vivo
Outline: (§2)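 Beagle dogs, two animals per group, dosed IV at 1 mg/kg in 60% PEG200. Plasma was prepared from collected blood by centrifugation, and compound was quantified by LC/MS.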

[12] = Clearance in Wistar Han rat at 2 mg/kg, iv by LC/MS method; format: ADME, organism-based; settings: in vivo; outline: as §1
[13] = Clearance in Beagle dog at 1 mg/kg, iv by LC/MS method; format: ADME, organism-based, Canis lupus familiaris; settings: in vivo; outline: as §2
[14] = AUC in Wistar Han rat at 10 mg/kg, po by LC/MS method; format: ADME, organism-based; settings: in vivo
Outline: (§3)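 Male Wistar Han rats, two per dosing group, dosed orally at 10 mg/kg in 10% TWEEN. Plasma was separated from collected blood by centrifugation and analysed by LC/MS.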

[15] = AUC in Beagle dog at 5 mg/kg, po by LC/MS method; format: ADME, organism-based, Canis lupus familiaris; settings: in vivo
Outline: (§4)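 Beagle dogs, two animals per dosing group. Oral dose was given in 10% TWEEN. Blood was collected and spun to plasma, and plasma compound levels were measured by LC/MS.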

[16] = Cmax in Wistar Han rat at 10 mg/kg, po by LC/MS method; format: ADME, organism-based; parameters: dose 10 mg/kg, route oral; settings: in vivo; outline: as §3
[17] = Cmax in Beagle dog at 5 mg/kg, po by LC/MS method; format: ADME, organism-based, Canis lupus familiaris; parameters: dose 5 mg/kg, route oral; settings: in vivo; outline: as §4
[18] = Drug level in Wistar Han rat at 10 mg/kg, po measured at 24 hrs by LC/MS method; format: ADME, organism-based; settings: in vivo, read-out: Drug uptake; outline: as §3
[19] = Drug level in Beagle dog at 5 mg/kg, po measured at 24 hrs by LC/MS method; format: ADME, organism-based, Canis lupus familiaris; settings: in vivo, read-out: Drug uptake; outline: as §4
[20] = Oral bioavailability in Wistar Han rat at 10 mg/kg by LC/MS method; format: ADME, organism-based; settings: in vivo; outline: as §3
[21] = Oral bioavailability in Beagle dog at 5 mg/kg by LC/MS method; format: ADME, organism-based, Canis lupus familiaris; settings: in vivo; outline: as §4
[22] = Tmax in Wistar Han rat at 10 mg/kg, po by LC/MS method; format: ADME, organism-based; settings: in vivo; outline: as §3
[23] = MRT in Wistar Han rat at 10 mg/kg, po by LC/MS method; format: ADME, organism-based; settings: in vivo; outline: as §3
[24] = AUC in Wistar Han rat at 100 mg/kg, po by LC/MS method; format: ADME, organism-based; settings: in vivo
Outline: (§5)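 Single rising oral dose study in fed male Wistar Han rats, dosed PO in 10% TWEEN at the indicated doses. Plasma was obtained by centrifuging the blood, and compound levels were determined by LC/MS.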

[25] = Cmax in Wistar Han rat at 100 mg/kg, po by LC/MS method; format: ADME, organism-based; parameters: dose 100 mg/kg, route oral; settings: in vivo; outline: as §5
[26] = Drug level in Wistar Han rat at 100 mg/kg, po measured at 24 hrs by LC/MS method; format: ADME, organism-based; settings: in vivo, read-out: Drug uptake; outline: as §5
[27] = Tmax in Wistar Han rat at 100 mg/kg, po by LC/MS method; format: ADME, organism-based; settings: in vivo; outline: as §5
[28] = MRT in Wistar Han rat at 100 mg/kg, po by LC/MS method; format: ADME, organism-based; settings: in vivo; outline: as §5
[29] = AUC in Wistar Han rat at 300 mg/kg, po by LC/MS method; format: ADME, organism-based; settings: in vivo; outline: as §5
[30] = Cmax in Wistar Han rat at 300 mg/kg, po by LC/MS method; format: ADME, organism-based; parameters: dose 300 mg/kg, route oral; settings: in vivo; outline: as §5
[31] = Drug level in Wistar Han rat at 300 mg/kg, po measured at 24 hrs by LC/MS method; format: ADME, organism-based; settings: in vivo, read-out: Drug uptake; outline: as §5
[32] = Tmax in Wistar Han rat at 300 mg/kg, po by LC/MS method; format: ADME, organism-based; settings: in vivo; outline: as §5
[33] = MRT in Wistar Han rat at 300 mg/kg, po by LC/MS method; format: ADME, organism-based; settings: in vivo; outline: as §5

## COC(=O)N[C@H](C(=O)N1CCC[C@H]1c1nc(-c2ccc3c(c2)O[C@@H](c2ccccc2)n2c-3cc3cc(-c4c[nH]c([C@@H]5CCCN5C(=O)[C@@H](NC(=O)OC)C(C)C)n4)ccc32)c[nH]1)C(C)C
[1]
  EC90: 6 pM
[2]
  EC90: 120 pM

## COC(=O)N[C@H](C(=O)N1CCC[C@H]1c1ncc(-c2cc(F)c3c(c2)O[C@@H](c2ccc(C4CC4)s2)n2c-3cc3cc(-c4cnc([C@@H]5CCCN5C(=O)[C@@H](NC(=O)OC)C5C[C@@H](C)O[C@@H](C)C5)[nH]4)ccc32)[nH]1)C(C)C (stereo partly drawn)
[3]
  EC90: 4 pM
[4]
  EC90: 4 pM
[5]
  EC90: 25 pM
[6]
  EC90: 8 pM
[7]
  EC90: 7 pM
[8]
  EC90: 27 pM
[9]
  EC90: 5 pM
[10]
  half-life: 5.1 h
[11]
  half-life: 7.2 h
[12]
  clearance: 11 mL/min/kg
[13]
  clearance: 3 mL/min/kg
[14]
  AUC: 0.33 to 0.92 µM·h
[15]
  AUC: 2.42 µM·h
[16]
  Cmax: 67 to 80 nM
[17]
  Cmax: 330 nM
[18]
  concentration at 24 h: 3 to 5 nM
[19]
  concentration at 24 h: 11 nM
[20]
  bioavailability: 5.9%
[21]
  bioavailability: 8.5%
[22]
  Tmax: 4 h
[23]
  MRT: 9 h
[24]
  AUC: 1.95 µM·h
[25]
  Cmax: 220 nM
[26]
  concentration at 24 h: 27 nM
[27]
  Tmax: 2 h
[28]
  MRT: 17 h
[29]
  AUC: 4.08 µM·h
[30]
  Cmax: 390 nM
[31]
  concentration at 24 h: 40 nM
[32]
  Tmax: 6 h
[33]
  MRT: 11 h
